# Measurements: publication PMC7453568 (ACS Central Science, 2020)
# “Also recorded” adds a separate entry of the source.
# Legend:
# KRAS^G12C [1] = target: T1, KRAS^G12C (Homo sapiens, UniProt P01116, G12C); test: KRAS^G12C degradation, total KRAS levels by immunoblotting; assay type: cell-based
# KRAS^G12C [2] = target: T1, KRAS^G12C; test: KRAS^G12C engagement, band shift of PROTAC-conjugated KRAS on immunoblot; assay type: cell-based; conditions: 2.5 μM
# How it was run: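 KRAS was immunoblotted from independent wells harvested the same day. Engagement was the intensity of the higher-molecular-weight, PROTAC-modified band relative to unbound KRAS in DMSO samples. Mean ± SD, two biological replicates.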
# KRAS^G13D = KRAS^G13D (Homo sapiens, UniProt P01116, G13D); test: KRAS engagement/degradation in HCT 116 cells; assay type: cell-based; conditions: HCT 116 cells (heterozygous KRAS^G13D), up to 10 μM
# pErk = test: Erk signaling; assay type: cell-based, human; conditions: for pErk: MIA PaCa-2 and NCI-H23 cells, 6 and 24 h
# How it was run: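 Human KRAS^G12C cancer cells were treated for 24 h over a degrader dose range (NCI-H2030, heterozygous NCI-H23). Separately, MIA PaCa-2 and NCI-H23 received degrader or parent covalent inhibitor for 6 and 24 h, and time courses used 2.5 μM degrader. pErk and total Erk were immunoblotted and quantified against DMSO-treated cells. Lysates came from independent wells harvested the same day. Time-course data: mean ± SD, two biological replicates.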
# NCI-H2030 cells = test: Cell viability assay; assay type: cell-based, human; conditions: homozygous NCI-H2030 cells, MTS, 72 h
# NCI-H23 cells = test: Cell viability assay; assay type: cell-based, human; conditions: heterozygous NCI-H23 cells, MTS, 72 h
# [3] = MIA PaCa-2, NCI-H23 and SW1573 cells, 2.5 μM, 6-72 h time course
# [4] = NCI-H2030 cells, 2.5 μM, 24 h time course
smiles,measurement,setting,value
C=C(F)C(=O)N1CCN(c2nc(OC[C@@H]3CCCN3CCCOCCC(=O)N[C@H](C(=O)N3C[C@H](O)C[C@H]3C(=O)NCc3ccc(-c4scnc4C)cc3)C(C)(C)C)nc3c2CCN(c2cccc4cccc(Cl)c24)C3)C[C@@H]1CC#N [LC-2],Dmax,"KRAS^G12C [1]; MIA PaCa-2, MIA PaCa-2 cells, KRAS^G12C +/+, 24 h",~75%
same,duration of KRAS degradation,KRAS^G12C [1]; [3],sustained up to 72 h
same,time to maximal KRAS degradation,KRAS^G12C [1]; [3],≤ 24 h
same,Dmax,"KRAS^G12C [1]; NCI-H23, NCI-H23 cells, KRAS^G12C +/−, 24 h",~90%
same,KRAS degradation,KRAS^G12C [1]; NCI-H23 cells (heterozygous),> 50%
same,KRAS degradation with neddylation inhibition,"KRAS^G12C [1]; NCI-H23 cells, 2.5 μM LC-2, 24 h",rescues; also recorded: rescued KRAS degradation
same,KRAS^G12C level rebound,"KRAS^G12C [1]; NCI-H23 cells, 2.5 μM, 72 h time course",began to rebound at 72 h
same,Dmax,"KRAS^G12C [1]; NCI-H358, NCI-H358 cells, KRAS^G12C +/−, 24 h",~40%
same,Dmax,"KRAS^G12C [1]; NCI-H2030, NCI-H2030 cells, KRAS^G12C +/+, 24 h",~75%
same,KRAS^G12C levels with neddylation inhibitor MLN4924,"KRAS^G12C [1]; NCI-H2030 cells, 1 μM MLN4924, 2.5 μM LC-2, 4 h",rescued KRAS^G12C levels
same,KRAS^G12C levels with proteasome inhibitor epoxomicin,"KRAS^G12C [1]; NCI-H2030 cells, 1 μM epoxomicin, 2.5 μM LC-2, 4 h",rescued KRAS^G12C levels
same,KRAS^G12C degradation,"KRAS^G12C [1]; NCI-H2030 cells, 2.5 μM, 4 h",~65%
same,persistence of maximal degradation,KRAS^G12C [1]; [4],persisted up to 24 h; also recorded: maintained up to 24 h
same,time to maximum degradation,KRAS^G12C [1]; [4],≤ 8 h
same,lowest concentration inducing maximal degradation of endogenous KRAS^G12C,"KRAS^G12C [1]; NCI-H2030 cells, 24 h",2.5 µM
same,"KRAS levels, dose response","KRAS^G12C [1]; NCI-H2030 cells, 24 h, increasing concentrations",degrades KRAS^G12C in a dose-dependent manner
same,Dmax,"KRAS^G12C [1]; SW1573, SW1573 cells, KRAS^G12C +/+, 24 h",~90%
same,time to maximal degradation,"KRAS^G12C [1]; SW1573 cells, 2.5 μM, 24 h time course",12 h
same,time at which KRAS^G12C binding/engagement is seen,KRAS^G12C [2]; NCI-H2030 cells,≤ 1 h
same,time at which KRAS engagement is seen,KRAS^G12C [2]; SW1573 cells,≤ 1 h
same,engagement or degradation of KRAS^G13D,KRAS^G13D,No engagement or degradation
same,pErk,pErk; 2.5 μM,suppressed
same,"pErk signaling, dose response","pErk; NCI-H23 cells, 24 h",dose-dependent decrease
same,"pErk signaling, dose response","pErk; NCI-H2030 cells, 24 h",dose-dependent decrease
same,pErk levels versus DMSO-treated cells,"pErk; SW1573 cells, 2.5 μM, 24 h",significantly lower
same,total Erk versus DMSO,"pErk; SW1573 cells, 2.5 μM, all time points",increased
same,phosphorylated Erk,"pErk; SW1573 cells, 2.5 μM, between 1 and 4 h",inhibited
same,pErk levels,"pErk; SW1573 cells, 2.5 μM, between 8 and 24 h",rebounded
C=C(F)C(=O)N1CCN(c2nc(OC[C@@H]3CCCN3C)nc3c2CCN(c2cccc4cccc(Cl)c24)C3)C[C@@H]1CC#N [MRTX849],pErk,pErk; 0.10 μM,suppressed
same,cell viability (antiproliferative potency),NCI-H2030 cells,more antiproliferative
same,cell viability (antiproliferative potency),NCI-H23 cells,more antiproliferative
